Measurements published in ChEMBL document CHEMBL2046375, “Antiprotozoal sesquiterpene pyridine alkaloids from Maytenus ilicifolia” (J Nat Prod, 2012).
Calls of active or inactive are those of the source. No cut-off for these calls is given here.

Experiments:
Leishmania chagasi [1] = experiment: Antileishmanial activity against Leishmania chagasi MHOM/BR/1974/PP75 after 72 hrs by MTT assay; type: functional, organism-based; conditions: MHOM/BR/1974/PP75, 72 h
Outline: (§1)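 Promastigotes from 4-day-old LIT cultures (10% heat-inactivated FCS), seeded at 8 × 10^6 parasites/mL. Compounds dissolved in DMSO, tested at 10 concentrations from 100 to 0.098 μg/mL. 72 h at 28 °C. MTT-PMS added, 75 min in dark at 28 °C, then 10% SDS for 30 min at room temperature. Absorbance read at 490 nm. Triplicate per concentration, IC50 from percentage cytotoxicity. Pentamidine isothionate was the reference drug.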

Leishmania amazonensis [2] = experiment: Antileishmanial activity against Leishmania amazonensis MPRO/BR/1972/M1841-LV-79 after 72 hrs by MTT assay; type: functional, organism-based; conditions: MPRO/BR/1972/M1841-LV-79, 72 h; outline: as §1
Trypanosoma cruzi [3] = experiment: Antitrypanosomal activity against epimastigotes of Trypanosoma cruzi after 72 hrs by MTT assay; type: functional, organism-based
Outline: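 Y-strain epimastigotes grown axenically at 28 °C in LIT with 10% FCS, harvested at 7 days (exponential phase). Test wells held 1 × 10^7 parasites/mL. Compounds from DMSO stock at 10 concentrations spanning 100–0.098 μg/mL. 72 h at 28 °C. MTT-PMS added, 75 min in dark, then 10% SDS for 30 min. Read at 595 nm, triplicate. Benznidazole served as reference.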

[4] = Selectivity index, ratio of IC50 for Balb/c mouse peritoneal macrophages to IC50 for epimastigotes of Trypanosoma cruzi
Outline: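 Ratio of IC50 in Balb/c peritoneal macrophages (24 h MTT) to IC50 against T. cruzi Y-strain epimastigotes (72 h MTT, 28 °C).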

[5] = Cytotoxicity against Balb/c mouse peritoneal macrophages after 24 hrs by MTT assay; type: cell-based; conditions: Peritoneal macrophage cell
Outline: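 Thioglycolate-elicited peritoneal macrophages (3 mL of 3% given i.p., harvested 3 days later by PBS pH 7.2 lavage). Cells in RPMI 1640 with 5% FCS, antibiotics and mercaptoethanol, stock suspension at 5 × 10^6 cells/mL. Mixed 1:1 with test solution, 24 h at 37 °C, 7.5% CO2. MTT added for 3 h, formazan dissolved in 2-propanol, OD read at 590 nm versus RPMI-only control. Triplicate.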

Trypanosoma cruzi [6] = experiment: Antitrypanosomal activity against epimastigotes of Trypanosoma cruzi at 100 uM after 72 hrs by MTT assay; type: functional, organism-based
Leishmania amazonensis [7] = experiment: Antileishmanial activity against Leishmania amazonensis MPRO/BR/1972/M1841-LV-79 at 100 uM after 72 hrs by MTT assay; type: functional, organism-based
Leishmania chagasi [8] = experiment: Antileishmanial activity against Leishmania chagasi MHOM/BR/1974/PP75 at 100 uM after 72 hrs by MTT assay; type: functional, organism-based

SMILES: N=C(N)c1ccc(OCCCCCOc2ccc(C(=N)N)cc2)cc1 [PENTAMIDINE]
- IC50 (Leishmania chagasi [1]): 5.1 µM
- IC50 (Leishmania amazonensis [2]): 7 µM

SMILES: CC(=O)OC[C@]12[C@H](OC(C)=O)[C@@H](OC(=O)c3ccccc3)[C@@H]3[C@@H](OC(C)=O)[C@@]14O[C@@]3(C)COC(=O)c1cccnc1[C@@H](C)[C@H](C)C(=O)O[C@@H]([C@H](OC(C)=O)[C@@H]2OC(C)=O)[C@]4(C)O
- IC50 (Trypanosoma cruzi [3]): 41.9 µM
- Ratio IC50 [4]: 44
- IC50 [5]: 1850 µM
- IC50 (Leishmania chagasi [1]): 1.4 µM
- IC50 (Leishmania amazonensis [2]): > 100 µM

SMILES: CC(=O)OC[C@]12[C@H](OC(C)=O)[C@H](OC(C)=O)[C@@H]3[C@@H](OC(C)=O)[C@@]14O[C@@]3(C)COC(=O)c1cccnc1C(C)C(C)C(=O)O[C@@H]([C@H](OC(C)=O)[C@@H]2OC(=O)c1ccccc1)[C@]4(C)O (stereo partly specified)
- Activity (Trypanosoma cruzi [6]): inactive
- Activity (Leishmania amazonensis [7]): inactive
- Activity (Leishmania chagasi [8]): inactive

SMILES: CC(=O)OC[C@]12[C@H](OC(C)=O)[C@@H](OC(=O)c3ccccc3)[C@@H]3[C@@H](O)[C@@]14O[C@@]3(C)COC(=O)c1cccnc1[C@@H](C)[C@H](C)C(=O)O[C@@H]([C@H](OC(C)=O)[C@@H]2OC(C)=O)[C@]4(C)O [ILICIFOLIUNINE A]
- IC50 (Trypanosoma cruzi [3]): 27.7 µM
- Ratio IC50 [4]: 46.2
- IC50 [5]: 1280 µM
- IC50 (Leishmania chagasi [1]): > 100 µM
- IC50 (Leishmania amazonensis [2]): > 100 µM

SMILES: O=C(Cn1ccnc1[N+](=O)[O-])NCc1ccccc1 [BENZNIDAZOLE]
- IC50 (Trypanosoma cruzi [3]): 42.7 µM
- Ratio IC50 [4]: 26.7
- IC50 [5]: 1140 µM

SMILES: CC(=O)OC[C@]12[C@H](OC(C)=O)[C@@H](OC(=O)c3ccccc3)[C@@H]3[C@@H](OC(C)=O)[C@@]14O[C@@]3(C)COC(=O)c1cccnc1CCC(C)C(=O)O[C@@H]([C@H](OC(C)=O)[C@@H]2OC(C)=O)[C@]4(C)O (stereo partly specified)
- Activity (Trypanosoma cruzi [6]): inactive
- Activity (Leishmania amazonensis [7]): inactive
- Activity (Leishmania chagasi [8]): inactive
